Assay [1] in a line: Inhibition of bovine heart phosphodiesterase using 1 uM cyclic-AMP (Insoluble). Set-up: species or system Bos taurus. A digest of the protocol: (§1)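 Commercial bovine heart phosphodiesterase assayed by the Klee method with 1 μM cyclic-AMP substrate. Poorly soluble inhibitors were predissolved in 95% ethanol, giving 2.5% ethanol final. I50 was taken from a plot of V0/V against inhibitor concentration as the concentration where V0/V = 2. Five concentrations spanning 25–75% inhibition were used, and each I50 was repeated at least three times; ± standard error.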

Assay [2] is filed under the species Bos taurus. The assay is described as follows: Inhibition of bovine heart phosphodiesterase at 1000 uM using 1 uM cyclic-AMP. The method, boiled down:
(§2)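 Percent inhibition of commercial bovine heart phosphodiesterase at the single stated inhibitor concentration, measured by the Klee method with 1 μM cyclic-AMP substrate. Some compounds were dissolved in 95% ethanol, giving 2.5% final ethanol, before dilution with buffer.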

The species named for assay [3] is Bos taurus. The assay is described as follows: Relative potency of compound to that of theophylline against phosphodiesterase from bovine heart. A digest of the protocol:
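Klee-method assay of commercial bovine heart phosphodiesterase with 1 μM cyclic-AMP; some inhibitors were dissolved in 95% ethanol (2.5% final). I50 came from V0/V versus concentration plots (V0/V = 2), using five concentrations and at least three repeats. Each value is expressed relative to the I50 of a theophylline control (= 1.0) run with or without ethanol to match.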

Assay [4] in a line: Inhibitory activity against phosphodiesterase using 1 uM cyclic-AMP as substrate in bovine heart. Set-up: species or system Bos taurus. The conditions noted are these: read-out: I50. A digest of the protocol:
as §1

For assay [5], the species on record is Bos taurus. The assay is described as follows: Inhibition of bovine heart phosphodiesterase at 2000 uM using 1 uM cyclic-AMP. The method, boiled down:
as §2

The species entered for assay [6] is Bos taurus. The assay can be described thus: Inhibition of bovine heart phosphodiesterase at 1500 uM using 1 uM cyclic-AMP. The method, boiled down: as §2
The species named for assay [7] is Bos taurus. The assay is described as follows: Inhibition of bovine heart phosphodiesterase at 3000 uM using 1 uM cyclic-AMP. The method, boiled down:
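Commercial bovine heart cyclic-AMP phosphodiesterase assayed by the Klee method with 1 μM cyclic-AMP substrate. Poorly soluble compounds were dissolved in 95% ethanol (2.5% final) before dilution with buffer. Activity is read as percent inhibition at a single inhibitor concentration.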

The nature of assay [8]: Inhibition of bovine heart phosphodiesterase using 1 uM cyclic-AMP with ethanol. Also on record: species or system Bos taurus. The conditions noted are these: read-out: I50. A digest of the protocol: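 Commercial bovine heart PDE, assayed by the Klee method with 1 μM cyclic-AMP substrate. Inhibitors were dissolved in 95% ethanol and diluted with buffer to 2.5% ethanol final. V0/V was plotted against inhibitor concentration, and I50 was taken where V0/V = 2. Five inhibitor concentrations spanning 25-75% inhibition were used, each I50 was run at least three times, and values are expressed relative to an ethanol-containing theophylline control (= 1.0) ± standard error.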

Assay [9] is filed under the species Bos taurus. The assay is described as follows: Inhibition of bovine heart phosphodiesterase using 1 uM cyclic-AMP. The method, boiled down: as §1

The results in this text go back to ChEMBL document CHEMBL1121738, “Mesoionic purinone analogues as inhibitors of cyclic-AMP phosphodiesterase: a comparison of several ring systems” (J Med Chem, 1981).

Bounds are passed on as bounds.

For `CCC1C(=O)N=C2SC=NN2C1=O` (centres undefined), the I50 result in assay [1] is listed as “Insoluble”.

Turning to `O=C1CC(=O)[N+](c2ccccc2)=C2SC=CN12`, the inhibition in assay [2] is less than 40%.

Take `CCC1C(=O)N(C)C2SC=CN2C1=O` (centres undefined): the inhibition in [2] is less than 40%.

For `C[N+]1=C2SC=CN2C(=O)CC1=O`, the inhibition in [2] was less than 40%.

As to `CC[N+]1=C2SC=NN2C(=O)C(C)C1=O` (centres undefined), the Relative potency in assay [3] came out at 0.4. Also, the IC50 in assay [4] amounted to 1160 µM.

Compound `CCC1C(=O)N2C=CC=CC2=[N+](CC2CCCCC2)C1=O` (centres undefined) gave a Relative potency in assay [3] of 2. In addition, the IC50 in assay [4] stood at 210 µM.

`CC1C(=O)N(C)C2SC=CN2C1=O` (centres undefined): the inhibition in assay [2] is less than 40%.

`CCC1C(=O)N2N=CN(C)C2=[N+](C)C1=O` (centres undefined) displayed an inhibition in assay [5] of less than 30%.

For `CCC1C(=O)N2C=CSC2=[N+](Cc2ccccc2)C1=O` (centres undefined), in assay [3], the Relative potency came out at 0.9. In addition, the IC50 in assay [4] came out at 430 µM.

In assay [3], `Cn1c(=O)c2[nH]cnc2n(C)c1=O` came in with a Relative potency of 1.

In assay [3], `CC[N+]1=C2SC=CN2C(=O)C(Cc2ccccc2)C1=O` (centres undefined) displayed a Relative potency of 2.5. Also, the IC50 in [4] worked out at 168 µM.

As to `CCC1C(=O)N2C=CSC2=[N+](Cc2ccc(-c3ccccc3)cc2)C1=O` (centres undefined), in [3], the Relative potency came to 31.7. The IC50 in assay [4] is 13 µM.

In turn, `CCC1C(=O)N(CC)c2scc[n+]2C1=O` (centres undefined) showed a Relative potency in assay [3] of 0.3. Also, the IC50 in assay [4] worked out at 858 µM.

In turn, `CCC1C(=O)N2CCSC2=[N+](CC(C)C)C1=O` (centres undefined) had an inhibition in assay [6] of 39%.

The compound `CC[N+]1=C2N(C)C=CN2C(=O)C(C)C1=O` (centres undefined) registered an inhibition in assay [7] of less than 30%.

Compound `CC[N+]1=C2SC=NN2C(=O)C(Cc2ccccc2)C1=O` (centres undefined) yielded a Relative potency in [3] of 7.9. Besides, in assay [4], the IC50 was 52 µM.

`Cn1c(=O)c2nc[nH]c2n(C)c1=O` [THEOPHYLLINE]: the IC50 in assay [8] turned out to be 412 µM; in [4], 286 µM.

With `CCC1C(=O)N2C=CSC2=[N+](c2ccccc2)C1=O` (centres undefined), in assay [2], the inhibition is less than 40%.

In [3], `CCC1C(=O)N2CCSC2=[N+](CC2CC2)C1=O` (centres undefined) showed a Relative potency of 0.2. The IC50 in assay [4] was 1390 µM.

`CCC1C(=O)N2C=CSC2=[N+](Cc2ccccc2Cl)C1=O` (centres undefined) showed a Relative potency in [3] of 1.4. Moreover, the IC50 in assay [4] came out at 305 µM.

Compound `O=C1CC(=O)[N+](CC2CC2)=C2SC=CN12` yielded a Relative potency in assay [3] of 0.6. The IC50 in assay [4] came out at 495 µM.

Turning to `CCC1C(=O)N2C=CSC2=[N+](Cc2ccc(Cl)cc2)C1=O` (centres undefined), the Relative potency in [3] was 2.2. Moreover, in [4], the IC50 stood at 191 µM.

In assay [5], `CN1C=NN2C(=O)CC(=O)[N+](C)=C12` came in with an inhibition of less than 30%.

As for `CCC1C(=O)N=C2SC=CN2C1=O` (centres undefined), the I50 entry in [1] is on record as “Insoluble”.

Consider `CC[N+]1=C2SC=CN2C(=O)C(C)C1=O` (centres undefined), for which, in [3], the Relative potency is 0.3. In addition, in assay [4], the IC50 worked out at 951 µM.

With `CCC1C(=O)N2C=CN(C)C2=[N+](CC)C1=O` (centres undefined), in assay [7], the inhibition was less than 30%.

The compound `CCC1C(=O)N2C=CC=NC2=[N+](C)C1=O` (centres undefined) had a Relative potency in [3] of 0.2. Further, the IC50 in assay [4] was 1670 µM.

`CCC1C(=O)N2C=CSC2=[N+](Cc2ccc3c(c2)OCO3)C1=O` (centres undefined): the Relative potency in assay [3] turned out to be 1.6. Besides, the IC50 in [4] was determined as 261 µM.

`CCCC1C(=O)N2N=CN(C)C2=[N+](C)C1=O` (centres undefined) displayed a Relative potency in assay [3] of 0.2. In assay [4], the IC50 is 1710 µM.

Take `O=C1CC(=O)[N+](CC2CC2)=C2SCCN12`: the Relative potency in assay [3] was 0.1. Moreover, the IC50 in [4] was found to be 2050 µM.

As to `CC1C(=O)N2N=CN(C)C2=[N+](C)C1=O` (centres undefined), in [5], the inhibition is less than 30%.

Compound `CC1C(=O)N2CCSC2=[N+](CC2CC2)C1=O` (centres undefined) showed a Relative potency in [3] of 0.2. Besides, the IC50 in [4] turned out to be 1260 µM.

Turning to `C[N+]1=C2SC=NN2C(=O)CC1=O`, the Relative potency in assay [3] is 0.4. The IC50 in assay [4] turned out to be 1100 µM.

On to `CC1C(=O)N2C=CSC2=[N+](c2ccccc2)C1=O` (centres undefined), for which the inhibition in assay [2] was less than 40%.

As for `CCC1C(=O)N2C=CSC2=[N+](Cc2cc(OC)cc(OC)c2)C1=O` (centres undefined), in assay [3], the Relative potency is 1.3. In assay [4], the IC50 turned out to be 323 µM.

On to `CCC1C(=O)N2C=CSC2=[N+](Cc2cccc(Cl)c2)C1=O` (centres undefined), for which the Relative potency in assay [3] turned out to be 2. Besides, in assay [4], the IC50 came out at 208 µM.

In assay [3], `CCC1C(=O)N2C=CSC2=[N+](CC(C)C)C1=O` (centres undefined) had a Relative potency of 0.6. Further, in [4], the IC50 turned out to be 498 µM.

Take `CC1C(=O)N2C=CSC2=[N+](CC2CC2)C1=O` (centres undefined): the Relative potency in assay [3] came to 0.9. Moreover, the IC50 in assay [4] is 319 µM.

`CCC1C(=O)N2C=Cc3ccccc3C2=[N+](CC)C1=O` (centres undefined): the Relative potency in assay [3] worked out at 3.2. Moreover, in [4], the IC50 worked out at 127 µM.

Compound `CCC1C(=O)N=C2N=CC=CN2C1=O` (centres undefined) showed an inhibition in assay [5] of 22%.

`CC[N+]1=C2SC=NN2C(=O)CC1=O` returned a Relative potency in [3] of 0.5. The IC50 in assay [4] was determined as 774 µM.

For `CCC1C(=O)N2C=CSC2=[N+](CC2CC2)C1=O` (centres undefined), the Relative potency in [3] amounted to 0.7. Besides, the IC50 in assay [4] was 396 µM.

As to `CC1C(=O)N2N=CSC2=[N+](Cc2ccccc2)C1=O` (centres undefined), the Relative potency in assay [3] amounted to 2.2. Also, the IC50 in assay [4] came out at 191 µM.

Compound `CCC1C(=O)N2CCSC2=[N+](CC)C1=O` (centres undefined) displayed an inhibition in assay [9] of 38%.

Turning to `CC[N+]1=C2SC=CN2C(=O)CC1=O`, in [3], the Relative potency came out at 0.3. Besides, the IC50 in assay [4] was found to be 988 µM.

In assay [3], `COc1ccc(C[N+]2=C3SC=CN3C(=O)C(C)C2=O)cc1` (centres undefined) showed a Relative potency of 0.7. Moreover, the IC50 in [4] is 532 µM.

`CCC1C(=O)N2N=CSC2=[N+](CC)C1=O` (centres undefined): the Relative potency in [3] amounted to 0.7. For the same compound, in [4], the IC50 worked out at 555 µM.

In [3], `O=C1CC(=O)[n+]2ccsc2N1Cc1cccc(Cl)c1` came in with a Relative potency of 1.3. In addition, the IC50 in assay [4] worked out at 308 µM.
